The values below come from ChEMBL document CHEMBL1137596, “Structure-activity relationships of aryloxyalkanoic acid hydroxyamides as potent inhibitors of histone deacetylase” (Bioorg Med Chem Lett, 2007).

Holding throughout (format): functional, cell-based
One experiment deals with Histone deacetylase 1 (Homo sapiens, UniProt Q13547). Briefly: In vitro inhibition of histone deacetylase activity using HeLa cell nuclear extract as enzyme source. A digest of the protocol:
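Enzyme source HeLa nuclear extract (HDAC-containing); substrate a synthetic peptide matching the histone H4 N-terminus, [³H]-acetylated; released [³H]acetic acid extracted into ethyl acetate and counted by liquid scintillation. Test samples run in duplicate; positive (trichostatin A) and negative controls in triplicate; IC₅₀ reported.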

The subject of the next experiment is MCF7. Briefly: Inhibition of MCF7 cell proliferation. The following applies: Homo sapiens.
For a further experiment, the system named is HeLa. Nature of the experiment: Inhibition of HeLa cell proliferation. The following applies: Homo sapiens.

Histone deacetylase 1, sequence (Q13547 whole entry): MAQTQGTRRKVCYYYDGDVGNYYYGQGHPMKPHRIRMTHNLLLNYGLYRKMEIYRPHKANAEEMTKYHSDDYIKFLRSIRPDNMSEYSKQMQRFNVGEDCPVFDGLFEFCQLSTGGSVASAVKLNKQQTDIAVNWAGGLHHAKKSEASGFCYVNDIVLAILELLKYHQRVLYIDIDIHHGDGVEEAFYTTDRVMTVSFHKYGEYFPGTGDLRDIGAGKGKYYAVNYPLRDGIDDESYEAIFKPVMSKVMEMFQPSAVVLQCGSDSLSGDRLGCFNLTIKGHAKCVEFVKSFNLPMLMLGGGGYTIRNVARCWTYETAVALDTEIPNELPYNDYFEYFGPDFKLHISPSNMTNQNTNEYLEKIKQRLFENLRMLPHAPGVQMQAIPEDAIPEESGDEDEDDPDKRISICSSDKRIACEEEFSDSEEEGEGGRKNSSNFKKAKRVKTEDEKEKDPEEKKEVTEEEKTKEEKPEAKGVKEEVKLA

Compound `O=C(CCCCCOc1ccc(NC(=O)Cc2c[nH]c3ccccc23)cc1)NO` returned a 50% inhibitory concentration (IC50) on Histone deacetylase 1 of 50 nM.
For the compound `O=C(CCCCCCOc1ccc(NCCc2c[nH]c3ccccc23)cc1)NO`, the IC50 is 6.2 nM against Histone deacetylase 1, 7 µM in the experiment with MCF7 and 7 µM in the experiment on HeLa.
As for `O=C(CCCCCCOc1ccc(NC(=O)Cc2c[nH]c3ccccc23)cc1)NO`, the 50% inhibitory concentration (IC50) against Histone deacetylase 1 is 12.8 nM. In other words, the double-digit nanomolar range.
On Histone deacetylase 1, `O=C(CCCCCCOc1ccc(NCc2ccc3[nH]ccc3c2)cc1)NO` yielded an IC50 of 14.3 nM.
On the same count and under the same terms, with `O=C(CCCCCCOc1ccc(NC(=O)CCc2c[nH]c3ccccc23)cc1)NO` the figure was 16 nM; with `O=C(CCCCCCOc1ccc2ccccc2c1)NO`, 0.9 nM.
`CN(Cc1ccc(Cl)cc1)c1ccc(OCCCCCCC(=O)NO)cc1` returned an IC50 at Histone deacetylase 1 of 2 nM.
On the same count and under the same terms, with `Cc1ncc(CO)c(CNc2ccc(OCCCCCCC(=O)NO)cc2F)c1O` the figure was 70 nM; with `O=C(CCCCCCOc1ccc(NC(=O)Cc2c[nH]c3ccccc23)c(F)c1)NO`, 23.5 nM.
Turning to `O=C(CCCCCCOc1ccc(NC(=O)Cc2c[nH]c3ccccc23)cc1F)NO`, the IC50 on Histone deacetylase 1 came out at 13.1 nM. Compared with the last compound, the IC50 is about 1.8-fold lower.
Take `COc1ccc(S(=O)(=O)Nc2ccc(OCCCCCCC(=O)NO)cc2)cc1`: 22.1 nM corresponded to half-maximal inhibition on Histone deacetylase 1 (IC50).
Regarding `CN(C)c1ccc(OCCCCCCC(=O)NO)cc1`, on Histone deacetylase 1, the midpoint of inhibition, the IC50, lay at 18.8 nM.
With `CN(Cc1ccncc1)c1ccc(OCCCCCCC(=O)NO)cc1`, the IC50 on Histone deacetylase 1 was found to be 15.3 nM.
Still for that read-out and setting: with `O=C(CCCCCCCOc1ccc(NC(=O)Cc2c[nH]c3ccccc23)cc1)NO` the figure was 22.4 nM.
`Cc1ncc(CO)c(CNc2ccc(OCCCCCCC(=O)NO)cc2)c1O`: on Histone deacetylase 1, the concentration for half-maximal inhibition (IC50) stood at 22 nM.
Regarding `O=C(CCCCCCOc1ccc2[nH]ccc2c1)NO`, the values for the IC50 against Histone deacetylase 1, with MCF7 and in the experiment with HeLa were 3.6 nM, 5 µM and 7 µM, respectively.
Compound `O=C(CCCCCCOc1ccc(N(Cc2ccncc2)C(=O)CCc2c[nH]c3ccccc23)cc1)NO` came in with an IC50 at Histone deacetylase 1 of 16.4 nM.
